SMILES strings stand for the structures. Where a chain is given by its changes, count along the chain named. Some results are limits rather than exact numbers.

Broadly, the Ki is the dissociation constant of the complex between target and ligand, obtained from inhibition or displacement.

One test has as its target T1, OfHex1 (W490A) (Ostrinia furnacalis, UniProt Q06GJ0, W490A).
T1 sequence (Q06GJ0 23-594 W490A): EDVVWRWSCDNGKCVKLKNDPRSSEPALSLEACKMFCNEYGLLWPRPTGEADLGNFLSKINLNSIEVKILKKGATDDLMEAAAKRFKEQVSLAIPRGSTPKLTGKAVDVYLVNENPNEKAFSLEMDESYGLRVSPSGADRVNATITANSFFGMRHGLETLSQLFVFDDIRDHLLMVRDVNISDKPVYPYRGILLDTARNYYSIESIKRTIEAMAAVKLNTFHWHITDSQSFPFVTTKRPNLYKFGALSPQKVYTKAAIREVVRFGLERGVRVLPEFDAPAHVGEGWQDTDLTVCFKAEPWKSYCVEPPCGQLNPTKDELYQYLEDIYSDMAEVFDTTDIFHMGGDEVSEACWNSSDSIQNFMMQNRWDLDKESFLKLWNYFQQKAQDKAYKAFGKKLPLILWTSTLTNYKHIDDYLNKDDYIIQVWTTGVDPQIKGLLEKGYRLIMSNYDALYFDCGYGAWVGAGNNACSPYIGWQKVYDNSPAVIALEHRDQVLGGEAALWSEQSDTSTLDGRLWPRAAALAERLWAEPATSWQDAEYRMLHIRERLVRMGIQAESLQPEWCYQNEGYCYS
Kind of test: Inhibition of mutant OfHex1-W490A. It is filed as biochemical. A digest of the protocol:
(§1)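 Purchased bovine Hex, recombinant O. furnacalis OfHex2 and the OfHex1 W490A mutant were assayed at 25°C with pNP-β-GlcNAc. Reactions were stopped with 0.5 M Na2CO3 and A405 was recorded. Where Ki was determined, substrate was 0.075, 0.125 and 0.2 mM, with values from linear Dixon-plot fits. W490A was also tested at 100 µM inhibitor.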

Test [1] addresses T2, OfHex1 (chitinolytic β-GlcNAcase) (Ostrinia furnacalis, UniProt Q06GJ0).
T2 sequence (Q06GJ0 23-594): T1 sequence (Q06GJ0 23-594 W490A) with A468W
Kind of test: Inhibition of OfHex1, pNP-β-GlcNAc substrate, Dixon plots. It is filed as biochemical. Summed up:
(§2)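 Recombinant O. furnacalis OfHex1, recombinant S. marcescens SmChb and purchased T. viride TvHex were assayed at 25°C with pNP-β-GlcNAc in 20 mM sodium phosphate, pH 6.0. After incubation, 0.5 M Na2CO3 was added and A405 measured. Ki used substrate at 0.075, 0.125 and 0.2 mM and an enzyme-specific inhibitor range. Ki and inhibition type came from linear Dixon-plot fitting.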

The target of test [2] is HsHex (human glycoconjugate-lytic β-GlcNAcase) (Homo sapiens, UniProt P07686). Kind of test: Inhibition of HsHex, pNP-β-GlcNAc substrate, Dixon plots. It is filed as biochemical.
Test [3] has as its target T3, SpHex (chitinolytic β-GlcNAcase) (Streptomyces plicatus, UniProt O85361).
T3 sequence (O85361 1-506): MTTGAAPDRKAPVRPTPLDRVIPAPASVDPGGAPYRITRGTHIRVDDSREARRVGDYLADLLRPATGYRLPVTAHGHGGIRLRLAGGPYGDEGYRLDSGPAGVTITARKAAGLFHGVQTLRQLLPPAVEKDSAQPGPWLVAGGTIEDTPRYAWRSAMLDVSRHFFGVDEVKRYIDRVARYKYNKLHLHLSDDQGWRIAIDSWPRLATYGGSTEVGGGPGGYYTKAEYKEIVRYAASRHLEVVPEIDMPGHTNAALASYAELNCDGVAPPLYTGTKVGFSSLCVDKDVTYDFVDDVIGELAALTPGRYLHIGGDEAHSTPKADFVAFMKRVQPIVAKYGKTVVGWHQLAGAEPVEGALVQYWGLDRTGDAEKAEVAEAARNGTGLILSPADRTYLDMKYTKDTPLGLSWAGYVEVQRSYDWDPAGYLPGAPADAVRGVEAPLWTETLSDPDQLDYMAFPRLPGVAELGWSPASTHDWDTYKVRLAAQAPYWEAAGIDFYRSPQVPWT
Kind of test: Inhibition of SpHex. It is filed as biochemical.

Test [4] has as its system OfHex2 (glycoconjugate-lytic β-GlcNAcase). Kind of test: Inhibition of OfHex2. It is filed as biochemical, O. furnacalis. A digest of the protocol: as §1
Test [5] concerns the target TvHex (chitinolytic β-GlcNAcase). Kind of test: Inhibition of TvHex. It is filed as biochemical, Trichoderma viride. Conditions: read-out: Ki for TvHex; pNP-β-GlcNAc, pH 6.0. Summed up:
as §2

For test [6], the system named is CeHex (glycoconjugate-lytic β-GlcNAcase). Kind of test: Inhibition of CeHex. It is filed as biochemical, Canavalia ensformis.
Test [7] concerns the target T4, SmChb (chitinolytic β-GlcNAcase) (Serratia marcescens, UniProt Q54468).
T4 sequence (Q54468 28-885): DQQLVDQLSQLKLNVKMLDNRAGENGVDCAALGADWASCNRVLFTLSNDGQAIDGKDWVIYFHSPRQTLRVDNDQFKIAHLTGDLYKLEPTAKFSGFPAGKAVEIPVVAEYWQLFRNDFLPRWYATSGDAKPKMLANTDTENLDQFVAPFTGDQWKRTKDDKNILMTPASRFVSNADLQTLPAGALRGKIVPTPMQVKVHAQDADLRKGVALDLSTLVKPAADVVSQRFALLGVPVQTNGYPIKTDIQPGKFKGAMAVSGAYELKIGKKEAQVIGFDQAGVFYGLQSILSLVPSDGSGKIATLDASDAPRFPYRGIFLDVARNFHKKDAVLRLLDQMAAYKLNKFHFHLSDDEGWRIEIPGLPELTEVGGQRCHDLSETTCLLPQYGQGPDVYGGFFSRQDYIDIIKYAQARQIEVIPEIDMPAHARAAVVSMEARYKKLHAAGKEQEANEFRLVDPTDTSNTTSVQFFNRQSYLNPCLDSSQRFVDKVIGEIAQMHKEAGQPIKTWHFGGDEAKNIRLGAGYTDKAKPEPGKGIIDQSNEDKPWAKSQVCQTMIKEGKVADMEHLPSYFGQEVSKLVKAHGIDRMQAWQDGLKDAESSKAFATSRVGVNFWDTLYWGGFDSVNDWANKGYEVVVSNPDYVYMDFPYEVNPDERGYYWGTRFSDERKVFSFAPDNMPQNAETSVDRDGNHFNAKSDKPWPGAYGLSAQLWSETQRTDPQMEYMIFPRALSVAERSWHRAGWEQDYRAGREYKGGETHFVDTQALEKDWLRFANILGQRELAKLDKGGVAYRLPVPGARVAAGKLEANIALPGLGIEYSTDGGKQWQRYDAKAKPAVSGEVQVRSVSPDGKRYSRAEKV
Kind of test: Inhibition of SmChb. It is filed as biochemical. A digest of the protocol: as §2

The test system of test [8] is BoHex (glycoconjugate-lytic β-GlcNAcase). Kind of test: Inhibition of BoHex. It is filed as biochemical, bovine. A digest of the protocol: as §1
Test [9] relates to glycoconjugate-lytic β-GlcNAcases from plant and human. Conditions: cited from earlier work.

Chain of HsHex (human glycoconjugate-lytic β-GlcNAcase) (P07686 122-311 limits assumed): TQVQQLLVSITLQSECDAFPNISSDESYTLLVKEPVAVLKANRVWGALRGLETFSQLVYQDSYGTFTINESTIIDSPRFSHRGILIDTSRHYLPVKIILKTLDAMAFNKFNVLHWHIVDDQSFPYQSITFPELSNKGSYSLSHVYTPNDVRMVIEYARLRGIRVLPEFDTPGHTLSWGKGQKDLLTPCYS
Chain of HsHex (human glycoconjugate-lytic β-GlcNAcase) (P07686 315-556 limits assumed): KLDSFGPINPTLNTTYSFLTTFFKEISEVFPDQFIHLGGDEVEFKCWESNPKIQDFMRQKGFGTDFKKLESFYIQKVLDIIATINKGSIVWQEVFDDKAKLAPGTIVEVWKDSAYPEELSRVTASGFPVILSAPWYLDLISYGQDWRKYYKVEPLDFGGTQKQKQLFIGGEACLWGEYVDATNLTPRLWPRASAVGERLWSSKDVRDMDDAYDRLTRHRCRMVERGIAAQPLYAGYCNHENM

With `Cc1nnc(CNCCN2C(=O)c3cccc4cccc(c34)C2=O)s1` [Q1, 2-(2-(((5-methyl-1,3,4-thiadiazol-2-yl)methyl)amino)ethyl)-1H-benzo[de]isoquinoline-1,3(2H)-dione], the Ki on OfHex1 (W490A) was greater than 100 µM; in test [1], 4.28 µM; in test [2], 2.15 µM. Besides, the “Inhibition of OfHex1-W490A at 100 µM” value at OfHex1 (W490A) (100 µM) was “could not inhibit”. Also, in test [1], the “Type of inhibition toward OfHex1 (Dixon plots)” value is listed as “competitive inhibitor”. Besides, the “Type of inhibition toward HsHex (Dixon plots)” value in test [2] (Dixon plots) was “competitive inhibitor”.

As to `Cc1nnc(CNCCN2C(=O)c3cccc4c(N(C)C)ccc(c34)C2=O)s1` [Q2, 6-(dimethylamino)-2-(2-(((5-methyl-1,3,4-thiadiazol-2-yl)methyl)amino)ethyl)-1H-benzo[de]isoquinoline-1,3(2H)-dione], the Ki in test [3] is 74.8 µM; in test [5], 25 µM; at OfHex1 (W490A), greater than 100 µM; in test [7], 8.25 µM; in test [1] it was 0.31 µM; in test [2], greater than 100 µM. Besides, the “Inhibition of OfHex2” value in [4] is reported as “does not inhibit”. For the same molecule, the “Inhibition of CeHex” value in [6] was “does not inhibit”. Moreover, the “Type of inhibition toward OfHex1 (Dixon plots)” value in test [1] is “competitive”. Further, the “Increment in inhibitory activity against OfHex1 compared to Q1” value in [1] (Q2 versus Q1, from Ki) was 13 fold. In addition, in test [8], the “Inhibition of BoHex” value is “does not inhibit”. Moreover, the “Inhibition of HsHex at 100 µM” value in [2] (100 µM) was “does not inhibit”.

In the case of `CC(=O)NC1C(O)O[C@H](CO)[C@@H](O[C@@H]2O[C@H](CO)[C@@H](O[C@@H]3O[C@H](CO)[C@@H](O[C@H]4O[C@H](CO)[C@@H](O)[C@H](O)[C@H]4[N+](C)(C)C)[C@H](O)[C@H]3NC(C)=O)[C@H](O)[C@H]2NC(C)=O)[C@@H]1O` (stereo partly shown) [TMG-chitotriomycin], the “Activity toward glycoconjugate-lytic β-GlcNAcases from plant and human” value in [9] was “not active”.

The values are drawn from paper PMC4143770 (Scientific Reports, 2014).
